This is an account of results in article PMC11393732 (RSC Medicinal Chemistry, 2024).

pIC50: −log10 of the molar value.

Series [1] concerns the target KDM3B (Homo sapiens, UniProt Q7LBC6). Briefly: Western blot KDM3B degradation in SW480 cells. The format is cell-based. To be noted: SW480 cells, 16 hours. An outline of the steps: (§1)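 SW480 cells exposed to test compound for 16 h, then total lysates protein-normalised and run on SDS-PAGE. Semi-dry transfer to PVDF, 1 h block in 5% milk. Primary antibody overnight at 4 °C in 1% milk, secondary 1 h at RT, TBST washes, α-tubulin as loading control. Rescue arms co-treated with MLN4924 (1 μM) or pomalidomide (100 μM). Test compound at 0.1 μM for the KDM3A blot and 1 μM for the KDM3B blot.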
On the technique in general: A western blot detects proteins with antibodies after separation by electrophoresis.

In series [2] the target is T1, KDM3A (Homo sapiens, UniProt Q9Y4C1).
T1 sequence (Q9Y4C1 1-1321): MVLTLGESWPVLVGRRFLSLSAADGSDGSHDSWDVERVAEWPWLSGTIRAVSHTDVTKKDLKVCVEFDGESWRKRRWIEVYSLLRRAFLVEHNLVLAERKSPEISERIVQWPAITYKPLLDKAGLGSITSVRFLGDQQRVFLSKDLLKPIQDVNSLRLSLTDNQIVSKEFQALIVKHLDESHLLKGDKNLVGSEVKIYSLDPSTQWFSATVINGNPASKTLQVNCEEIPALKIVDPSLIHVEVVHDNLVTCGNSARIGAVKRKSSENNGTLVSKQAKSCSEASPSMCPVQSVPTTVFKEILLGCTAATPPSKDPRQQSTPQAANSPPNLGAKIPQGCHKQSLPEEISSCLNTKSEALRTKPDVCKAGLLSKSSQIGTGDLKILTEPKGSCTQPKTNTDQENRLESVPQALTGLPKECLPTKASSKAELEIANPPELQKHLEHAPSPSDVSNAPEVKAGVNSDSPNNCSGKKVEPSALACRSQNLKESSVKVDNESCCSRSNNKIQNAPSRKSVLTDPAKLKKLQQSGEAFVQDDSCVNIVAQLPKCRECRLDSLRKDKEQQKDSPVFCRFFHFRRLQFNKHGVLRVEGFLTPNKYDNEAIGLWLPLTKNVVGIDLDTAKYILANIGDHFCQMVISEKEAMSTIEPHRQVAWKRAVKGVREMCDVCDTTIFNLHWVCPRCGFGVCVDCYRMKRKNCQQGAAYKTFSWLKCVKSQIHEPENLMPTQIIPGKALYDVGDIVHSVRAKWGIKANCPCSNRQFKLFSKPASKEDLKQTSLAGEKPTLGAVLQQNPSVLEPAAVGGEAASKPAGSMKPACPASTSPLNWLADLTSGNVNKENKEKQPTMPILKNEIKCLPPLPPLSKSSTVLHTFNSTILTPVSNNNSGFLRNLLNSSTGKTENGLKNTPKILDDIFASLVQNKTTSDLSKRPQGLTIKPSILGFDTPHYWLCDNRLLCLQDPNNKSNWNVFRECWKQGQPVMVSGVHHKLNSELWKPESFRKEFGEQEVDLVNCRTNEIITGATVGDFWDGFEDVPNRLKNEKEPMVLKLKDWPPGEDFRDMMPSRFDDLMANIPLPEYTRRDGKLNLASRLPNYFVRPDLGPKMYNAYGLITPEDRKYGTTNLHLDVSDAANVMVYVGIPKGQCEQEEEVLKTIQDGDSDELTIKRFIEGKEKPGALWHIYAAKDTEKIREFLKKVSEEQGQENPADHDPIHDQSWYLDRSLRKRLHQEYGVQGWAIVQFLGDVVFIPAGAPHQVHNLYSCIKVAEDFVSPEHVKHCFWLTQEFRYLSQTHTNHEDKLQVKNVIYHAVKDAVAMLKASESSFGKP
The experiment in a line: Western blot KDM3A degradation in SW480 cells. The format is cell-based. To be noted: SW480 cells, 16 hours. An outline of the steps: as §1

Series [3] relates to SW480 cells. Briefly: Clonogenic assay SW480. The format is cell-based, human. The note with it: SW480, 2 weeks. An outline of the steps: (§2)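 Cells kept in DMEM with 10% FBS and 1% pen–strep, seeded at 500 cells/well and dosed with test compound once attached. Medium refreshed every 3 days for 2 weeks. Colonies stained with 0.5% crystal violet and photographed. ED50 obtained by image analysis.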

Series [4] deals with Wnt target genes in SW480 cells. The experiment in a line: RT-qPCR of Wnt target gene expression in SW480. It is filed as cell-based, human. An outline of the steps: (§3)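 Cells in 6-well plates exposed to test compound for 16 h. Total RNA extracted; 1 μg reverse-transcribed with M-MuLV and random hexamers. SYBR Green qPCR for the named genes, quantified by 2ΔΔct against tubulin. Mean ± SD; unpaired two-tailed Student's t-test.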

The test system of series [5] is CRL-1790 cells. Briefly: CCK-8 based toxicity assay. The format is cell-based, human. An outline of the steps: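 Non-malignant human colon epithelial CRL-1790 cells grown in EMEM with 10% FBS and 1% pen–strep at 37 °C and 5% CO2. Seeded at 3 × 10^3 cells/well in 96-well plates, then exposed to test compound. Viability read by CCK-8 at 48 h as OD 450 nm. TD50 derived from the dose–response.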
(Tetrazolium dyes change colour on reduction, which living cells bring about.)

For series [6], the system named is ALDH^high-HCP-1 CSCs. Briefly: Tumor sphere formation assay HCP-1. The format is cell-based, human. To be noted: 2 weeks. An outline of the steps: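 Trypsinised cells passed through a 40 μm strainer and stained with ALDEFLUOR. ALDHHigh cells sorted by FACS, with DEAB-treated cells as gating control. Plated at 1000 cells/well on ultra-low attachment in serum-free MEBM containing 2% B27, 20 ng mL−1 EGF, 10 ng mL−1 FGF, 1 ng mL−1 hydrocortisone, 5 μg mL−1 insulin and 100 μM β-mercaptoethanol. Dosed 1 h after plating; medium renewed at 1 week. Spheres >40 μm counted at 2 weeks for ED50.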

In series [7] the test system is KDM4 family proteins (KDM4A, KDM4B and KDM4C). The experiment in a line: Western blot KDM4 family proteins in SW480 cells. The format is cell-based, human. An outline of the steps:
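Lysates from compound-treated SW480 cells normalised for total protein and resolved by SDS-PAGE. Semi-dry transfer to PVDF, 1 h block in 5% milk. Overnight incubation at 4 °C with anti-KDM4A, -KDM4B or -KDM4C antibody in 1% milk, secondary 1 h at RT, TBST washes, α-tubulin as loading control.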

In series [8] the test system is Wnt target genes in HCP-1 cells. The experiment in a line: RT-qPCR of Wnt target gene expression in HCP-1. It is filed as cell-based, human. An outline of the steps:
as §3
In general terms: Quantitative PCR measures a nucleic acid by following its amplification.

For series [9], the system named is HCP-1 cells. Briefly: Clonogenic assay HCP-1. It is filed as cell-based, human. To be noted: HCP-1, 2 weeks. An outline of the steps: as §2
Series [10] in a line: Hepatic metabolism S9 fraction incubation, human. The note with it: 0.1 μM, plus glutathione, UDPGA, PAPS, 37 °C.
Series [11] can be described thus: Hepatic metabolism S9 fraction incubation, rat. To be noted: 0.1 μM, plus glutathione, UDPGA, PAPS, 37 °C.
The test system of series [12] is 293T cells expressing a TCF-responsive luciferase reporter (293T-TCF-Luc). The experiment in a line: Wnt luciferase reporter assay. To be noted: Homo sapiens, HEK-293T, 16 h, read-out: IC50 (293T-TCF-Luc). It is filed as cell-based. An outline of the steps: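 293T cells stably transduced with a lentiviral TCF/LEF–luciferase reporter and selected in puromycin ([…], 4 days). Seeded at 100 000 cells/well and dosed with test compound on attachment. Wnt signalling stimulated with 20 mM LiCl 4 h later. Lysates taken at 16 h; Bright-Glo luminescence normalised to total protein.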

Series [13] deals with CSC growth. The note with it: most cell-based assays ref 16,17; cited from earlier work.

Chain of KDM3B (Q7LBC6 whole entry): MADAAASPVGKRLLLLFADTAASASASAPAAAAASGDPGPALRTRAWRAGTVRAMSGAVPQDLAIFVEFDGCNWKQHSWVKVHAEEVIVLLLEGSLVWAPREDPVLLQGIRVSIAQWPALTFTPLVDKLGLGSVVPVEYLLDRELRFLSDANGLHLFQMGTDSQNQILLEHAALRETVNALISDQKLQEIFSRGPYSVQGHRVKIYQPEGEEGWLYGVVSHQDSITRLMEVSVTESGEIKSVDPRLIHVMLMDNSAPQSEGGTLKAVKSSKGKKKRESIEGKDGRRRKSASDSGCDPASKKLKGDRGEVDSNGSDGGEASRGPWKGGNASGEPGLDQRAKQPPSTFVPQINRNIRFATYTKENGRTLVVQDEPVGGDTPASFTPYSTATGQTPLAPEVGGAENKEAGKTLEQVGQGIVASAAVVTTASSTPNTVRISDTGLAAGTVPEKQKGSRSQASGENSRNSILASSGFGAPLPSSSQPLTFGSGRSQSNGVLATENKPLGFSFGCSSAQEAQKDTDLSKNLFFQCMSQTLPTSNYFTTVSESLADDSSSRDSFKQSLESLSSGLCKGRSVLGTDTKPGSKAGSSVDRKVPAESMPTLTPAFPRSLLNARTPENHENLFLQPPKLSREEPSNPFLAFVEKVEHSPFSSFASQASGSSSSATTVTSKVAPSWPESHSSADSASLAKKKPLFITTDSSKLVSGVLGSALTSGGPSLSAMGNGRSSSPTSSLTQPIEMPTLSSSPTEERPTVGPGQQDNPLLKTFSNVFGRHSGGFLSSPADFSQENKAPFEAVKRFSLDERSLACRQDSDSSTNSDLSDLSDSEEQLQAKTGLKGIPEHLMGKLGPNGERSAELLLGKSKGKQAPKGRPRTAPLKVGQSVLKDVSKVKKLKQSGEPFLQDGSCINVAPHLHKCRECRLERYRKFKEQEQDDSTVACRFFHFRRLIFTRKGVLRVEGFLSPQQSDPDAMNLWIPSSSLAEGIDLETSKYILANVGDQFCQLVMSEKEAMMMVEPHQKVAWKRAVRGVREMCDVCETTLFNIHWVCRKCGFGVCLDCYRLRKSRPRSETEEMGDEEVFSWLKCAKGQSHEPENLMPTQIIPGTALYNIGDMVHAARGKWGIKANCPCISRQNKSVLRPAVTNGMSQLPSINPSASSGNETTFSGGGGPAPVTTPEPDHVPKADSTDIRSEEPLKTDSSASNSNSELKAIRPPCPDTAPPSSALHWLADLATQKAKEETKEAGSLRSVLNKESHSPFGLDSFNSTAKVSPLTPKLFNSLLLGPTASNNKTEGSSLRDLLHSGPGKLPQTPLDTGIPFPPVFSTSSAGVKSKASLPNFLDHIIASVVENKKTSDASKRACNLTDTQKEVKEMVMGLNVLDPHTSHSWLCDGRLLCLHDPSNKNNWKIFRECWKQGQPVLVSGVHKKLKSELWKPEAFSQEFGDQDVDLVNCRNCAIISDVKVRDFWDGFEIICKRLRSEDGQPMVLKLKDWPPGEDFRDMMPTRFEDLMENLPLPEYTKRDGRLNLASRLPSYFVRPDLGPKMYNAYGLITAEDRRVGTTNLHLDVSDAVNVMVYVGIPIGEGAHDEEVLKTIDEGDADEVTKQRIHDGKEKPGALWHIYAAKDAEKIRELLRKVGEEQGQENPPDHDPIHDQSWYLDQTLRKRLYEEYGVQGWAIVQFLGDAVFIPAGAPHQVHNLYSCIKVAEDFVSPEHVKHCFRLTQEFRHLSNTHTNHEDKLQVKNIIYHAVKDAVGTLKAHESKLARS

As to `O=C1CCC(N2C(=O)c3cccc(NCCOCCOCCOCCNC(=O)c4ccc(O)c5ncccc45)c3C2=O)C(=O)N1` (stereo not drawn) [Compound 3, N-(2-(2-(2-(2-((2-(2,6-Dioxopiperidin-3-yl)-1,3-dioxoisoindolin-4-yl)amino)ethoxy)ethoxy)ethoxy)ethyl)-8-hydroxyquinoline-5-carboxamide], the “KDM3B degradation (western blot)” value in series [1] was “little effect in degrading KDM3A and KDM3B”. The “KDM3A degradation (western blot)” value in series [2] was “little effect in degrading KDM3A and KDM3B”.

As for `O=C1CCC(N2C(=O)c3cccc(NCCOCCOCCOCCOCCOCCNC(=O)c4ccc(O)c5ncccc45)c3C2=O)C(=O)N1` (stereo not drawn) [Compound 5, N-(17-((2-(2,6-Dioxopiperidin-3-yl)-1,3-dioxoisoindolin-4-yl)amino)-3,6,9,12,15-pentaoxaheptadecyl)-8-hydroxyquinoline-5-carboxamide], the “KDM3B degradation (western blot)” value in series [1] is “little effect in degrading KDM3A and KDM3B”. Besides, the “KDM3A degradation (western blot)” value in series [2] is “little effect in degrading KDM3A and KDM3B”.

`O=C1CCC(N2C(=O)c3cccc(NCCOCCOCCOCCOCCOCCOCCNC(=O)c4ccc(O)c5ncccc45)c3C2=O)C(=O)N1` (stereo not drawn) [Compound 6, N-(20-((2-(2,6-Dioxopiperidin-3-yl)-1,3-dioxoisoindolin-4-yl)amino)-3,6,9,12,15,18-hexaoxaicosyl)-8-hydroxyquinoline-5-carboxamide]: the colony formation result in series [3] and in series [9] was “potently inhibited the colony formation” each time. Moreover, the “suppression of Wnt target gene expression (AXIN2, DKK1, CCND1)” value in [4] (SW480, 50 μM, 16-hour treatment, in most cases) is not below 50%; in series [8] (HCP-1, 50 μM, 16-hour treatment, in most cases), not below 50%. Further, the “expression of colorectal CSC signature genes (ASCL2, RNF43, ZNRF3, LGR5)” value in [4] (SW480, 16 hours) was “strongly inhibited”; in series [8] (HCP-1, 16 hours), “strongly inhibited”. Besides, in [1], the “KDM3B degradation (western blot)” value was “limited ability to degrade KDM3A and KDM3B”. The “cell growth of CRL-1790” value in [5] (60 μM, two-day treatment) is on record as “not dramatically affected”. Moreover, in series [5] (CCK8 assay, 48 h post drug treatment), the “TD50 CRL-1790” value was 400.3 µM. Moreover, the “ED50 HCP-1 (tumor sphere formation)” value in series [6] worked out at 0.51 µM. Further, in series [7], the “effect on KDM4 family proteins” value is reported as “not dramatically affected”. In series [2], the “KDM3A degradation (western blot)” value is “limited ability to degrade KDM3A and KDM3B”.

In the case of `O=C(O)Cc1ccccc1Nc1c(Cl)cccc1Cl` [Diclofenac, reference compound], in [10], the “CLint Human (liver, S9)” value came to 37.5 µL/min/mg. The “CLint Rat (liver, S9)” value in series [11] stood at 6.8 µL/min/mg.

Consider `O=C(O)c1ccc(O)c2ncccc12` [IOX1, 8-Hydroxyquinoline-5-carboxylic acid, reference compound], for which, in series [12], the pIC50 was 4.31. Moreover, in series [1], the “KDM3B degradation (western blot)” value was “did not induce KDM3A and KDM3B degradation”. In [13], the “effective concentrations for suppressing CSC growth” value was 20 to 50 µM. Further, in series [6], the “ED50 HCP-1 (tumor sphere formation)” value amounted to 10.1 µM. In addition, in series [2], the “KDM3A degradation (western blot)” value is “did not induce KDM3A and KDM3B degradation”.

In the case of `CC(C)NCC(O)COc1cccc2ccccc12` (stereo not drawn) [Propranolol, reference compound], in [10] (human, s9, t 1/2 Human (liver, S9)), the half-life at 0.1 μM is more than 120 min.

As usually defined, the pIC50 is the negative decadic logarithm of the IC50, by convention in mol/L. For orientation: half-life means the time in which the quantity being followed falls by half.
